Test results from ChEMBL document CHEMBL1131493, “Inhibitors of farnesyl protein transferase. 4-Amido, 4-carbamoyl, and 4-carboxamido derivatives of 1-(8-chloro-6,11-dihydro-5H-benzo[5,6]- cyclohepta[1,2-b]pyridin-11-yl)piperazine and 1-(3-bromo-8-chloro-6,11- dihydro-5H-benzo[5,6]cyclohepta[1,2-b]pyridin-11-yl)piperazine” (J Med Chem, 1998).

Legend:
[1] = In vivo antitumor efficacy in cynomolgus monkeys 0-48 hr after iv dose of 5 mg/kg expressed as Area under the curve; format: ADME, organism-based, Macaca fascicularis; design: time < 48 hr, dose 5 mg/kg, route intravenous; settings: cynomolgus monkey
How it was run: (§1)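 Serum pharmacokinetics in nude mice or cynomolgus monkeys after oral (po) or iv dosing. Compounds were given as hydrochloride salts in 20% HPβCD unless otherwise noted. Other formulations were the hydrochloride salt in saline, the micronized free base in 20% HPβCD or corn oil (po) with saline for iv, or the hydrochloride salt in 0.4% methyl cellulose (po).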

[2] = biological target: geranylgeranyltransferase type-I (Rattus norvegicus, UniProt P53610+Q04631); test: Inhibition of rat Geranylgeranyl transferase (GGPT); format: protein-complex assay
Cynomolgus monkey [3] = test: (§2) Maximal plasma concentration in cynomolgus monkeys after 10 mg/kg oral dose; format: ADME, organism-based, Macaca fascicularis; design: dose 10 mg/kg, route oral; settings: in vivo; how it was run: as §1
[4] = as §2; format: ADME, organism-based, Macaca fascicularis; design: dose 10 mg/kg, route oral; settings: cynomolgus monkey, plasma; how it was run: as §1
[5] = Oral bioavailability in mouse (nude) (dose of 25 mg/kg); format: ADME, organism-based; settings: in vivo; how it was run: as §1
[6] = Maximal plasma concentration in cynomolgus monkeys after 5 mg/kg oral dose; format: ADME, organism-based, Macaca fascicularis; design: dose 5 mg/kg, route oral; settings: cynomolgus monkey; how it was run: as §1
[7] = Bioavailability in cynomolgus monkey (dose 5 mg/kg i.v.); format: ADME, organism-based, Macaca fascicularis; settings: in vivo, iv; how it was run: as §1
Mus musculus [8] = test: In vivo antitumor efficacy after peroral dose of 10 mg/kg in mice expressed as duration for which compound was present above IC50; format: ADME, organism-based; design: dose 10 mg/kg, route oral; settings: po; how it was run: as §1
Mus musculus [9] = test: In vivo antitumor efficacy after peroral dose of 25 mg/kg in mice expressed as duration for which compound was present above IC50; format: ADME, organism-based; design: dose 25 mg/kg, route oral; settings: po; how it was run: as §1
[10] = In vivo antitumor efficacy peroral dose of 25 mg/kg expressed as duration for which compound was present above IC50; format: ADME, organism-based; design: dose 25 mg/kg, route oral; settings: po; how it was run: as §1
Cynomolgus monkey [11] = test: In vivo antitumor efficacy after peroral dose of 10 mg/kg in cynomolgus monkeys expressed as duration for which compound was present above IC50; format: ADME, organism-based, Macaca fascicularis; design: dose 10 mg/kg, route oral; settings: po; how it was run: as §1
[12] = (§3) Maximal plasma concentration in nude mice after 25 mg/kg oral dose; format: ADME, organism-based; design: dose 25 mg/kg, route oral; settings: mouse; how it was run: as §1
[13] = In vivo antitumor efficacy in nude mice after peroral dose of 10 mg/kg expressed as Area under the curve; format: ADME, organism-based; design: dose 10 mg/kg, route oral; settings: mouse, po; how it was run: as §1
[14] = In vivo antitumor efficacy in nude mice 0-24 hr after peroral dose of 25 mg/kg expressed as Area under the curve; format: ADME, organism-based; design: time < 24 hr, dose 25 mg/kg, route oral; settings: nude, mouse, po; how it was run: as §1
[15] = In vivo antitumor efficacy in nude mice 0-24 hr after iv dose of 25 mg/kg expressed as Area under the curve; format: ADME, organism-based; design: time < 24 hr, dose 25 mg/kg, route intravenous; settings: mouse; how it was run: as §1
[16] = In vivo antitumor efficacy in cynomolgus monkeys 0-48 hr after peroral dose of 10 mg/kg expressed as Area under the curve; format: ADME, organism-based, Macaca fascicularis; design: time < 48 hr, dose 10 mg/kg, route oral; settings: cynomolgus monkey, po; how it was run: as §1
[17] = In vivo antitumor efficacy in cynomolgus monkeys by injecting a dose of 5 mg/kg, as HCl salt in saline solution,i/v and the serum half-life was determined; format: ADME, organism-based, Macaca fascicularis; design: dose 5 mg/kg; settings: cynomolgus monkey, iv; how it was run: as §1
[18] = In vivo antitumor efficacy in cynomolgus monkeys 0-48 hr after peroral dose of 5 mg/kg expressed as Area under the curve; format: ADME, organism-based, Macaca fascicularis; design: time < 48 hr, dose 5 mg/kg, route oral; settings: cynomolgus monkey, po; how it was run: as §1
[19] = In vivo antitumor efficacy in nude mice by injecting a dose of 25 mg/kg iv and serum half-life was determined; format: ADME, organism-based; design: dose 25 mg/kg, route intravenous; settings: mouse; how it was run: as §1
[20] = as §3; format: ADME, organism-based; design: dose 25 mg/kg, route oral; settings: mouse; remark: listed apart in the source
Cynomolgus monkey [21] = test: In vivo antitumor efficacy in cynomolgus monkeys by injecting a dose of 10 mg/kg, as HCl salt in saline solution, perorally and the duration of action was reported; format: ADME, organism-based, Macaca fascicularis; design: dose 10 mg/kg, route oral; settings: po
How it was run: (§4)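 Cynomolgus monkeys; hydrochloride salt in saline iv, or compound given po (as hydrochloride, as micronized free base in corn oil, or as hydrochloride in 0.4% methyl cellulose, depending on compound).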

[22] = In vivo antitumor efficacy in cynomolgus monkeys by injecting a dose of 5 mg/kg, as HCl salt in saline solution, iv and the serum half-life was determined; format: ADME, organism-based, Macaca fascicularis; design: dose 5 mg/kg, route intravenous; settings: cynomolgus monkey; how it was run: as §4
[23] = In vivo antitumor efficacy in nude mice by injecting a dose of 25 mg/kg, micronized free base in 20% HPbetaCD, iv and the total drug exposure was determined. (0-24hr); format: ADME, organism-based; design: time < 24 hr, dose 25 mg/kg, route intravenous; settings: mouse
[24] = In vivo antitumor efficacy in cynomolgus monkeys by injecting a dose of 10 mg/kg, as HCl salt in saline solution, perorally and the total drug exposure was determined (0-8 hr); format: ADME, organism-based, Macaca fascicularis; design: time < 8 hr, dose 10 mg/kg, route oral; settings: cynomolgus monkey, po; how it was run: as §1
[25] = In vivo antitumor efficacy in cynomolgus monkeys by injecting a dose of 5 mg/kg, as HCl salt in saline solution, perorally and the total drug exposure was determined (0-8 hr); format: ADME, organism-based, Macaca fascicularis; design: time < 8 hr, dose 5 mg/kg, route oral; settings: cynomolgus monkey, po; how it was run: as §4
[26] = In vivo antitumor efficacy in nude mice by injecting a dose of 25 mg/kg, as HCl salt in saline solution, iv and the serum half-life was determined; format: ADME, organism-based; design: dose 25 mg/kg, route intravenous; settings: mouse
[27] = Oral bioavailability in mouse (nude) (dose 25 mg/kg i.v.); format: ADME, organism-based; settings: in vivo
[28] = Oral bioavailability in nude mice; format: ADME, organism-based; settings: mouse, in vivo, read-out: Bioavailabiility
[29] = In vivo antitumor efficacy in nude mice by injecting a dose of 25 mg/kg, as HCl salt in saline solution, iv and the total drug exposure was determined. (0-24hr); format: ADME, organism-based; design: time < 24 hr, dose 25 mg/kg, route intravenous; settings: mouse
[30] = In vivo antitumor efficacy in nude mice by injecting a dose of 25 mg/kg, micronized free base in 20% HPbetaCD, iv and the serum half-life was determined; format: ADME, organism-based; design: dose 25 mg/kg, route intravenous; settings: mouse
[31] = In vivo antitumor efficacy in cynomolgus monkeys by injecting a dose of 5 mg/kg, as HCl salt in saline solution, intravenously and the total drug exposure was determined (0-8 hr); format: ADME, organism-based, Macaca fascicularis; design: time < 8 hr, dose 5 mg/kg, route intravenous; settings: cynomolgus monkey, iv; how it was run: as §4
[32] = In vivo antitumor efficacy in cynomolgus monkeys by injecting a dose of 10 mg/kg, as HCl salt in saline solution, perorally and the maximum drug concentration was determined; format: ADME, organism-based, Macaca fascicularis; design: dose 10 mg/kg, route oral; settings: cynomolgus monkey, po; how it was run: as §4
[33] = In vivo antitumor efficacy in nude mice by injecting a dose of 25 mg/kg, as HCl salt in saline solution, perorally and the total drug exposure was determined (0-24hr); format: ADME, organism-based; design: time < 24 hr, dose 25 mg/kg, route oral; settings: mouse, po
[34] = as §3; format: ADME, organism-based; design: dose 25 mg/kg, route oral; settings: mouse; remark: listed apart in the source
[35] = In vivo antitumor efficacy in nude mice by injecting a dose of 25 mg/kg, micronized free base in 20% HPbetaCD, perorally and the total drug exposure was determined (0-24hr); format: ADME, organism-based; design: time < 24 hr, dose 25 mg/kg, route oral; settings: mouse, po
Mus musculus [36] = test: In vivo antitumor efficacy in nude mice by injecting a dose of 25 mg/kg, as HCl salt in saline solution, perorally and the duration of action was reported; format: ADME, organism-based; design: dose 25 mg/kg, route oral; settings: po
[37] = In vivo antitumor efficacy in cynomolgus monkeys by injecting a dose of 5 mg/kg, as HCl salt in saline solution, perorally and the maximum drug concentration was determined; format: ADME, organism-based, Macaca fascicularis; design: dose 5 mg/kg, route oral; settings: cynomolgus monkey, po; how it was run: as §4

Question: What does the source list for `O=C(Cc1cc[n+]([O-])cc1)N1CCN(C2c3ccc(Cl)cc3CCc3cc(Br)cnc32)CC1` (centres undefined)?
Answer: AUC at 48 h [1]: 24400 ng·h/mL; IC50 [2]: > 38 µM; Cmax (Cynomolgus monkey [3]): 3 µM; Cmax [4]: 5.7 µM; bioavailability [5]: 84%; Cmax [6]: 1.2 µM; bioavailability [7]: 38.5%; Time above IC50 (Mus musculus [8]): 24 h; Time above IC50 (Mus musculus [9]): 7 h; Time above IC50 [10]: 6 h; Time above IC50 (Cynomolgus monkey [11]): 24 h; Cmax [12]: 10 µM; AUC [13]: 16700 ng·h/mL; AUC at 24 h [14]: 19600 ng·h/mL; AUC at 24 h [15]: 23400 ng·h/mL; AUC at 48 h [16]: 35600 ng·h/mL; half-life [17]: 2.6 h; AUC at 48 h [18]: 9400 ng·h/mL; half-life [19]: 1.2 h

Question: With `NC(=O)N1CCC(CC(=O)N2CCN(C3c4ccc(Cl)cc4CCc4cc(Br)cnc43)CC2)CC1` (centres undefined) as the compound, how does the Cmax [20] read?
Answer: Its Cmax is 38.8 µM.

Question: What about the “Time above IC50” value (Cynomolgus monkey [21]) of the same compound?
Answer: Its value is 24 h.

Question: What about the half-life [22] of the same compound?
Answer: The half-life was 2.4 h.

Question: What about the AUC at 24 h [23] of the same compound?
Answer: The AUC at 24 h was 57200 ng·h/mL.

Question: What about the AUC at 8 h [24] of the same compound?
Answer: Its AUC at 8 h is 12700 ng·h/mL.

Question: What about the AUC at 8 h [25] of the same compound?
Answer: Its AUC at 8 h is 4270 ng·h/mL.

Question: And the IC50 [2]?
Answer: The IC50 was greater than 35 µM.

Question: What about the half-life [26] of the same compound?
Answer: The half-life was 1.2 h.

Question: What about the bioavailability [27] of the same compound?
Answer: Its bioavailability is 100%.

Question: And the bioavailability [28]?
Answer: Its bioavailability is 96.6%.

Question: And the bioavailability [7]?
Answer: Its bioavailability is 35%.

Question: What about the AUC at 24 h [29] of the same compound?
Answer: The AUC at 24 h was 33900 ng·h/mL.

Question: And the half-life [30]?
Answer: Its half-life is 1.5 h.

Question: What about the AUC at 8 h [31] of the same compound?
Answer: Its AUC at 8 h is 12300 ng·h/mL.

Question: And the Cmax [32]?
Answer: The Cmax was 2 µM.

Question: What about the AUC at 24 h [33] of the same compound?
Answer: Its AUC at 24 h is 70800 ng·h/mL.

Question: What about the Cmax [34] of the same compound?
Answer: Its Cmax is 71.1 µM.

Question: What about the AUC at 24 h [35] of the same compound?
Answer: Its AUC at 24 h is 55200 ng·h/mL.

Question: What about the “Time above IC50” value (Mus musculus [36]) of the same compound?
Answer: Its value is 8 h.

Question: What about the Cmax [37] of the same compound?
Answer: Its Cmax is 0.5 µM.
